In ChEMBL document CHEMBL4118063, “Design, synthesis and evaluation of aromatic heterocyclic derivatives as potent antifungal agents” (Eur J Med Chem, 2017):
Values after ≈ are worked out from the molar mass of the structure shown.

The molecules below were run on Candida tropicalis (assay: Antifungal activity against Candida tropicalis cgmcc 2.3739 by broth microdilution method).
Type: functional
Procedure, shortened: (§1)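 Serial twofold-style dilution in growth medium per NCCLS broth microdilution guidelines. Compounds dissolved in DMSO before dilution. Fluconazole and itraconazole served as positive controls. MIC was read as the lowest concentration that prevents visible fungal growth.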

| SMILES | MIC [µg/mL] |
| --- | --- |
| CC(C)OC(=O)[C@H](Cn1ccnc1)NC(=O)c1ccc(-c2ccccc2F)cc1 | 0.0625 (≈ 0.158 µM) |
| CC(C)COC(=O)[C@H](Cn1ccnc1)NC(=O)c1coc(-c2ccccc2)n1 | 4 (≈ 10.5 µM) |

These molecules were tested on Candida albicans (assay: Antifungal activity against Candida albicans ATCC SC5314 by broth microdilution method).
Type: functional
Procedure, shortened: as §1

| SMILES | MIC [µg/mL] |
| --- | --- |
| CC(C)OC(=O)[C@H](Cn1ccnc1)NC(=O)c1ccc(-c2ccccc2F)cc1 | 0.0625 (≈ 0.158 µM) |
| CC(C)COC(=O)[C@H](Cn1ccnc1)NC(=O)c1coc(-c2ccccc2)n1 | > 16 |

What follows are molecules tested on Cryptococcus neoformans (assay: Antifungal activity against Cryptococcus neoformans cgmcc 2.3161 by broth microdilution method).
Type: functional
Procedure, shortened: as §1

| SMILES | MIC [µg/mL] |
| --- | --- |
| CC(C)OC(=O)[C@H](Cn1ccnc1)NC(=O)c1ccc(-c2ccccc2F)cc1 | 1 (≈ 2.53 µM) |
| CC(C)COC(=O)[C@H](Cn1ccnc1)NC(=O)c1coc(-c2ccccc2)n1 | > 16 |

These molecules were tested on Aspergillus fumigatus (assay: Antifungal activity against Aspergillus fumigatus GIM 3.524 by broth microdilution method).
Type: functional
Procedure, shortened: as §1

| SMILES | MIC [µg/mL] |
| --- | --- |
| CC(C)OC(=O)[C@H](Cn1ccnc1)NC(=O)c1ccc(-c2ccccc2F)cc1 | > 16 |
| CC(C)COC(=O)[C@H](Cn1ccnc1)NC(=O)c1coc(-c2ccccc2)n1 | > 16 |

These molecules were tested on Candida albicans (assay: Antifungal activity against Candida albicans CPCC 400523 by broth microdilution method).
Type: functional
Procedure, shortened: as §1

| SMILES | MIC [µg/mL] |
| --- | --- |
| CC(C)OC(=O)[C@H](Cn1ccnc1)NC(=O)c1ccc(-c2ccccc2F)cc1 | 0.25 (≈ 0.632 µM) |
| CC(C)COC(=O)[C@H](Cn1ccnc1)NC(=O)c1coc(-c2ccccc2)n1 | > 16 |
